ABCB1 block: inhibitors of human ABCB1 transporter, ABCG2 counter-screen | P08183 | CCRF-Adr cells, JC-1 efflux, flow cytometry | AID 1326 | 190,000 tested, 0.067% active | inhibition, % at 6.6 µM; in the data active means inhibition above about 40%;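 further: 0% = vehicle and 100% = reference inhibitor; higher value means more JC-1 retained so stronger ABCB1 efflux block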
ABCG2 inh: blocks JC-1 efflux by human ABCG2 transporter; Q9UNQ0; IgMXP3 cells, flow cytometry; inhibition, % at 6.6 µM; 190,000 tested, 0.1% active;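 active means inhibition above 80%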;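 further: 0% = DMSO and 100% = nicardipine control wells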
Target sequence (Q9UNQ0 whole entry, looked up): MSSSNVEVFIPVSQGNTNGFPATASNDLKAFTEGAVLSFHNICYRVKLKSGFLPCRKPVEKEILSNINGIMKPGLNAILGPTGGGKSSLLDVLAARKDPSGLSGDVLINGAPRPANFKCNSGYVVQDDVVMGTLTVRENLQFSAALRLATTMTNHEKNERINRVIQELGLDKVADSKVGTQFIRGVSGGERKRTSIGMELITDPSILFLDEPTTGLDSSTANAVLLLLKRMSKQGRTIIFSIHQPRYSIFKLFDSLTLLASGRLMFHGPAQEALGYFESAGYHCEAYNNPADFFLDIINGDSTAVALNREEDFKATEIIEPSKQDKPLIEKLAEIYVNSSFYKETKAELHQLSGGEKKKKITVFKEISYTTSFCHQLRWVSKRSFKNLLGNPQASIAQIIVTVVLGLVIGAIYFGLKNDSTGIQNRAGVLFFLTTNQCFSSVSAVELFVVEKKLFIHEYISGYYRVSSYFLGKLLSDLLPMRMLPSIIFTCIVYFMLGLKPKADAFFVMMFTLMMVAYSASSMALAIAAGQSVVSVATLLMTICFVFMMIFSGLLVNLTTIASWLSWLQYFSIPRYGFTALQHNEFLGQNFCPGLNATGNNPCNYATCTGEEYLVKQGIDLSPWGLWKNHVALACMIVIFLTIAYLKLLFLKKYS
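Measure – % inhibition of efflux relative to nicardipine and DMSO · Test system – ABCG2 IgMXP3 and barcoded ABCB1 CCRF-Adr cell mix · Control set – nicardipine as high control, DMSO as low control · Compound – one concentration, 6.6 µM final · Signal – flow cytometry of retained JC-1 fluorescence · Timing – 10 min exposure at 25 °C with rotation, no wash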
L major viab: Leishmania major promastigote growth inhibition. Leishmania major promastigotes, resazurin fluorescence viability. inhibition, % at 10 µM. 200,000 tested, 9% active. AID 1063; in the data active means inhibition above about 50%;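 further: promastigotes grown with compound for 44 hours at 28 °C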
WT yeast gro inh: growth inhibition of WT yeast, mitochondrial fusion screen; inhibition, % at 10 µM; 190,000 tested, 2.1% active; AID 1362; mitochondrial fusion phenotypic screen, WT strain; in the data active means inhibition above about 58%; tested in S. cerevisiae
RAM network inh: blocks the yeast RAM network. S. cerevisiae dse1pr::URA3 reporter, 5-FOA growth OD615, 2 d; analog-sensitive cbk1-as2 kinase mutant strain. inhibition, % at 50 µM. 190,000 tested, 1.8% active. AID 868;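 active means inhibition above a set limit, 3 SD over mean compound inhibition, cut at about 8.4% in these data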;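 further: 0% = DMSO-only wells with no growth and 100% = 10 µM 1-NA-PP1 full growth; inhibition rescues growth on 5-FOA so higher OD means more RAM inhibition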
Starred values were filed as active, the others as inactive; . = no result shown. Hits are enriched below; roughly 12% of the tested compounds scored in any of these assays.

SMILES	ABCB1 block	ABCG2 inh	L major viab	WT yeast gro inh	RAM network inh
CCOC(=O)CNC(=O)CSc1nnc(SCC(=O)NCC(=O)OCC)s1	1	5	-7	-14	1
CCCC(=O)NC(=S)Nc1cccc(NC(=O)c2ccccc2)c1	0	4	46	-11	5
C(#Cc1ccccc1)C[N+]1(CC#Cc2ccccc2)CCCC1	1	4	100*	7	0
COc1ccc(-c2nc(-c3cccc([N+](=O)[O-])c3O)cc(=O)o2)cc1OC	1	2	-6	-2	2
CC(=O)NC1(c2ccccc2)CCN(c2cc(C)nc(-c3ccccc3)n2)CC1	0	2	21	-2	0
NS(=O)(=O)c1ccc2c(c1)oc(=O)c1cc(S(N)(=O)=O)ccc12	0	-2	-1	-16	3
c1ccc2c(c1)[nH]c1c(N3CCCC3)ncnc12	2	9	58*	69*	0
Cc1nc(N2CCN(S(=O)(=O)c3ccc(F)cc3)CC2)c2c(-c3cccs3)csc2n1	3	5	49	35	1
CSCCC(NC(=O)C12CC3CC(CC(C3)C1)C2)C(=O)OCC(=O)c1ccc(Cl)cc1 (centres undefined)	1	4	22	-6	2
OC(COc1ccccc1)CN1CCN(CC(O)COc2ccccc2)CC1 (centres undefined)	1	1	87*	-7	0
Cc1sc2nc(-c3cccnc3)nc(Cl)c2c1-c1ccccc1	1	5	61*	68	3
C=CCn1c(O)c(N=Nc2nc3ccccc3c(=O)n2-c2ccccc2)c2ccccc21	2	7	-1	4	0
CCNC(=O)c1ccccc1SCC(=O)Nc1ccc(F)cc1	1	2	-8	-2	0
CCN(CC)S(=O)(=O)c1ccc(O)c(C(=O)OCC(=O)Nc2cc(C)c(C)cc2[N+](=O)[O-])c1	1	10	9	16	1
CC(=O)N(Cc1ccc(F)cc1)C1=C(NCc2ccccc2)C(=O)c2ccccc2C1=O	2	49	100*	43	3
COc1ccc(/C=C2\CCC/C(=C\C=N\N(C)C)C2=O)cc1	0	4	93*	11	0
CCOC(=O)c1sc(=S)n(-c2ccccc2Cl)c1SC	2	11	5	22	8.8*
COc1ccc(-c2cc3ncc(C(C)=O)c(C)n3n2)cc1	0	1	-4	2	3
COc1ccc(C(C)(C)C)cc1NC(=O)Nc1ccc2c(c1)OCO2	0	61	100*	68*	4
CCOC(=O)c1c(NC(=O)Cn2cnc([N+](=O)[O-])n2)sc2c1CCC(C)C2 (centres undefined)	0	2	98*	-8	3
Cc1cc(N2CCN(C(c3ccccc3)c3ccccc3)CC2)n2ncnc2n1	1	17	0	38	5
COc1ccc2ccc3c(c2c1)N=C[C@]1(O3)N(C)c2ccccc2C1(C)C	1	2	16	75*	1
CCOc1ccc(N(CC(=O)NCC2CCCO2)S(=O)(=O)c2ccc(Cl)cc2)cc1 (centres undefined)	1	4	70*	17	8
CCOC(=O)C1(Cc2ccc(OC)cc2)CCN(C(=O)CCc2cccnc2)CC1	0	1	-2	-13	0
CCOC(=O)N(C)c1ccc(C(O)(C(F)(F)F)C(F)(F)F)cc1	0	2	100*	22	0
SMILES	ABCB1 block	ABCG2 inh	L major viab	WT yeast gro inh	RAM network inh
Cc1c(C(=O)O)sc(=S)n1-c1ccc(Cl)cc1	0	6	-9	-2	0
CCOC(=O)N1CCN(S(=O)(=O)c2cc(OCC(=O)NC3CCCCC3)c(C)cc2Cl)CC1	7	4	64*	28	1
O=C(CN1CCN(Cc2ccccc2)CC1)Nc1ccc([N+](=O)[O-])cc1C(=O)Nc1ccccc1F	3	0	99*	19	0
O=S(=O)(NCCC(c1ccc(F)cc1)c1ccco1)c1ccccc1 (centres undefined)	1	13	14	60*	3
COc1ccc2cc(N=Cc3nc(-c4ccc(C)cc4)oc3O)cnc2c1	0	4	-1	-2	1
O=S(=O)(c1ccc(F)cc1)c1snnc1-c1ccccc1	1	2	81*	-13	-1
COc1cc(C2Nc3cccc4cccc(c34)N2)cc(OC)c1O	0	28	19	29	9.3*
COc1ccccc1/C=C/C(=O)Nc1cccc(C(C)=O)c1	-1	-3	10	9	2
COc1ccc(OC)c(-c2cc(C(=O)Nc3c(C)nn(Cc4ccccc4)c3C)no2)c1	3	55	37	60*	4
CC1CCN(CCCn2c(=S)[nH]c3ccccc3c2=O)CC1	0	1	100*	8	1
O=C(Nc1ccccc1N1CCOCC1)c1ccccc1NS(=O)(=O)c1ccc(F)cc1	1	2	2	9	2
OCC1(CCc2ccccc2)CCN(Cc2cc(Cl)ccc2O)CC1	0	0	-2	31	0
CC(CN1CCOCC1)OC(=O)C(C)(c1ccccc1)c1ccccc1 (centres undefined)	0	-6	55*	-4	-1
CCOC(=O)C1(Cc2cccc(F)c2)CCN(CC2CC2)CC1	1	3	5	5	1
Cc1cc([N+](=O)[O-])cc(C)c1OCC(=O)N/N=C/c1ccc(OC(=O)c2ccccc2Br)cc1	0	2	85*	-5	4
O=C(CN1C(=O)NC(Cc2c[nH]c3ccccc23)C1=O)Nc1cccc(S(=O)(=O)N2CCCCCC2)c1 (centres undefined)	0	-9	64*	-13	2
Cc1ccc(OCCCn2c(CO)nc3ccccc32)cc1	0	7	7	-6	1
O=C(CCc1ccc(Oc2cc([N+](=O)[O-])cc([N+](=O)[O-])c2)cc1)Nc1cccc(Cl)c1	1	12	100*	28	5
CC1Cc2ccccc2N1C(=O)CSc1nnc(-c2ccccc2)c(-c2ccccc2)n1 (centres undefined)	4	44	22	2	7
CC(c1ccccc1C(O)c1ccccc1)N(C)C (centres undefined)	0	2	-2	-5	0
NC(=O)CC[C@@H]1NC(=O)[C@@H]2CCCN2C(=O)c2cc([N+](=O)[O-])cc(I)c2NCCC[C@@H](C(N)=O)NC1=O	1	2	-7	-19	3
CCOCCCNCc1ccc(OCc2ccccc2Cl)cc1	.	0	100*	53	1
COc1ccc(NC(=O)c2c3c(nc4ccccc24)CCN(Cc2ccccc2)C3)c(OC)c1	0	3	2	2	0
CC1CCN(CCCCOc2cccc(Br)c2)CC1	1	16	95*	26	2
OCC1(CCCc2ccccc2)CCN(Cc2ccc(F)cc2)CC1	0	0	91*	21	0
Cc1cc2n(n1)C(c1ccc3c(c1)OCO3)Nc1c(C)cccc1-2 (centres undefined)	0	1	99*	1	4
COc1cc2cc(C(c3nnnn3C3CCCC3)N3CCc4ccccc43)c(=O)[nH]c2cc1OC (centres undefined)	1	2	-4	13	1
CC(C)CC(=O)NNC(=O)C(C)C	0	5	-6	-4	2
O=C(c1ccccc1)N1CCN(C(=S)NCCc2ccccc2)CC1	1	15	53*	-8	2

From PubChem BioAssay
